Shown are actives, neighbours in structure and some others; about 27% of the full set was active somewhere.
CYP2C9 inh = blocks human cytochrome P450 2C9 | P11712 | CYP2C9 Supersomes, luciferin-H conversion, luminescence | inhibition, % at 5 µM | actives 20% (n = 96,000) | AID 777;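 active = blocking of liver enzyme CYP2C9 beyond about 50% at 5 µM, limit read from the data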
Target sequence (P11712 whole entry, looked up): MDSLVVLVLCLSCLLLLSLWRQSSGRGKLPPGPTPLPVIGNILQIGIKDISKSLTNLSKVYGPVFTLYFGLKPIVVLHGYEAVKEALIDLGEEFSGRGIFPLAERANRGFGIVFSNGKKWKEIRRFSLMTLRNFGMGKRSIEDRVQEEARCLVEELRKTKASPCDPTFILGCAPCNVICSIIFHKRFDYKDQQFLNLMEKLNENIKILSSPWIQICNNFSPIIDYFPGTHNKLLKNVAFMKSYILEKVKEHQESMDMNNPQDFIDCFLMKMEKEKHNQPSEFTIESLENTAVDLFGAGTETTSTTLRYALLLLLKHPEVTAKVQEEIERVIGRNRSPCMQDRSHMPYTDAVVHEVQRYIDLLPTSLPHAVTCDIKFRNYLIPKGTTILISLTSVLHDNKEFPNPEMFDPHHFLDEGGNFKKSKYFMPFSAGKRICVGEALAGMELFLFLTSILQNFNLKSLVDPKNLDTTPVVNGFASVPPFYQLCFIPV
HIV Rev-RRE inh = disrupts HIV-1 Rev binding to RRE RNA | AID 704 | actives 0.79% (n = 97,000) | Rev peptide-RRE RNA binding, FRET | inhibition, % at 8 µM;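 active = inhibition above the screen-wide mean plus 3 SD, cut at about 35% in these data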;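 note: 0% = median DMSO wells and 100% = median Neomycin B control wells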
Target sequence (P05866 whole entry, looked up): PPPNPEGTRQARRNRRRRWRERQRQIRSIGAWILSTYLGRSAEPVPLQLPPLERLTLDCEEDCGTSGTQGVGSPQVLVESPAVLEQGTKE
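assay system = Cy5-tagged RRE RNA duplex with fluorescein-tagged Rev peptide | incubation = 5 + 15 min at 25 °C | also added = labelled Rev peptide | measure = % inhibition of FRET ratio versus controls | benchmarks = DMSO wells as 0% and neomycin B wells as 100% inhibition | measured by = FRET fluorescence readout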
Cav3 T inh = inhibitors of human Cav3.2 T-type calcium channel; B-score at 10 µM; actives 4% (n = 100,000); Cav3.2-expressing cells, Fluo-4 calcium fluorescence FDSS; hits give low values; AID 449739;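 active = single-dose well whose peak fluorescence ratio is a statistical outlier from its plate by either plate-standardised score or position-corrected B-score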
CYP2C19 act = activators of human cytochrome P450 2C19; P33261; recombinant CYP2C19, luciferin-H EGE luminescence; hits give high values; 0 = fully inhibited enzyme, 1 = untreated enzyme; activation factor at 5 µM; 96,000 tested, under 10 active; AID 1025;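 active = activation factor of at least 2 at 5 µM in the primary screen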;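 note: 0 = wells with 2.5 mM tranylcypromine and 1 = vehicle-only wells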
CYP2C9 act = CYP2C9 (human) activation; actives 1.4% (n = 96,000); activation factor at 5 µM; recombinant CYP2C9, luciferin-H conversion, luminescence; hits give high values; factor 1 = untreated enzyme, 0 = blocked;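 active = activation factor of 2 or more for CYP2C9 at a 5 µM dose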;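 note: 0 = sulfaphenazole-blocked wells and 1 = vehicle-only wells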
CYP2C19 inhib = human CYP2C19 inhibition. P33261. CYP2C19 Supersomes, luciferin-H EGE luminescence, 30 min. inhibition, % at 5 µM. actives 21% (n = 96,000). AID 778;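 active = CYP2C19 inhibition above a set limit at 5 µM in the primary screen, cut at about 50% in these data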;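 note: plate controls were negative control wells for no effect and 2.5 mM tranylcypromine positive control for full effect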
An asterisk follows results filed as active.

COc1cc(C2c3c(oc4ccc(C)cc4c3=O)C(=O)N2c2cc(C)ccn2)cc(OC)c1OC (configuration not stated) was read as CYP2C9 inh 59*, CYP2C19 act 1, CYP2C9 act 0.4 and CYP2C19 inhib 3.
`COc1ccc(-c2c(C#N)c(C)nc3c2C(=O)c2ccccc2-3)cc1` gave CYP2C9 inh 48, HIV Rev-RRE inh 5, Cav3 T inh -0.11, CYP2C19 act 0.4, CYP2C9 act 0.5 and CYP2C19 inhib 57*.
Screening COc1ccccc1Cn1c(-c2ccccc2OC)nc2ccccc21 returned CYP2C9 inh -6, HIV Rev-RRE inh 14, Cav3 T inh -6.4*, CYP2C19 act 1.3, CYP2C9 act 1.1 and CYP2C19 inhib -29.
Cc1cc(N2C(=O)CC(N3CCN(c4ccc(C(=O)c5cccs5)cc4)CC3)C2=O)no1 (configuration not stated) was read as CYP2C9 inh 59*, HIV Rev-RRE inh 6, Cav3 T inh 0.1, CYP2C19 act 0.8, CYP2C9 act 0.4 and CYP2C19 inhib 25.
`O=C(Nc1ccccc1)O/N=C/c1ccncc1` gave CYP2C9 inh 60*, HIV Rev-RRE inh 6, Cav3 T inh -0.017, CYP2C19 act 0.3, CYP2C9 act 0.4 and CYP2C19 inhib 70*.
Screening CC(=O)Nc1sc2c(c1C(=O)N1CCOCC1)CCCCC2 returned CYP2C9 inh 6, HIV Rev-RRE inh 2, Cav3 T inh 1.1, CYP2C19 act 0.9, CYP2C9 act 0.9 and CYP2C19 inhib 6.
For Cc1ccc(CC(=O)Nc2nc3c(s2)CCCC3)cc1 the results were CYP2C9 inh 87*, HIV Rev-RRE inh 5, Cav3 T inh -5.2*, CYP2C19 act 0.6, CYP2C9 act 0.1 and CYP2C19 inhib 42.
Screening CC(C)CN(CC(C)C)S(=O)(=O)N1CCC(C(=O)NCCN2CCOCC2)CC1 returned CYP2C9 inh 10, HIV Rev-RRE inh 2, Cav3 T inh -0.36, CYP2C19 act 1, CYP2C9 act 0.9 and CYP2C19 inhib 1.
CC(C)CNC(=O)c1cccc(NC(=O)c2ccc(NC(=O)c3ccco3)cc2)c1 was read as CYP2C9 inh 21, HIV Rev-RRE inh 10, Cav3 T inh -2.8, CYP2C19 act 0.9, CYP2C9 act 0.8 and CYP2C19 inhib 10.
For O=C(NCCOC(=O)C1COc2ccccc2O1)c1cccnc1 (configuration not stated) the results were CYP2C9 inh 12, HIV Rev-RRE inh 14, Cav3 T inh -0.17, CYP2C19 act 1, CYP2C9 act 0.9 and CYP2C19 inhib 5.
For COc1ccc(N=C2SC(C(=O)Nc3ccc4c(c3)OCO4)CC(=O)N2C)cc1 (configuration not stated) the results were CYP2C9 inh 73*, HIV Rev-RRE inh 1, Cav3 T inh -4.7, CYP2C19 act 0.5, CYP2C9 act 0.3 and CYP2C19 inhib 49.
Screening CC(C)CCN1C(=O)c2ccc(C(=O)NCc3ccco3)cc2C1=O returned CYP2C9 inh 49, HIV Rev-RRE inh 8, CYP2C19 act 0.7, CYP2C9 act 0.5 and CYP2C19 inhib 29.
Screening COCCN1C(=O)c2ccccc2C(C(=O)Nc2ccc3c(c2)OCCO3)C1c1ccc(F)cc1 (configuration not stated) returned CYP2C9 inh 2, HIV Rev-RRE inh 3, Cav3 T inh 0.55, CYP2C19 act 1, CYP2C9 act 1 and CYP2C19 inhib -3.
Screening CCCNCc1cc(OC)c(OCCC)cc1Cl returned HIV Rev-RRE inh 9 and Cav3 T inh 1.4.
`Cc1cccc(NC(=O)CSc2nnc(-c3ccccc3C)o2)c1` gave HIV Rev-RRE inh 11 and Cav3 T inh -3.1.
O=C(NCc1ccccc1)C1=C[C@@H](c2ccc(Br)cc2)C[C@@H](OCCCCO)O1 was read as Cav3 T inh -2.2.
`COc1ccc(C2C3=C(CC(C)(C)CC3=O)Nc3c2c(=O)[nH]c2nc(C)nn32)cc1` (configuration not stated) gave CYP2C9 inh 12, HIV Rev-RRE inh 6, Cav3 T inh 0.62, CYP2C19 act 1, CYP2C9 act 0.9 and CYP2C19 inhib 4.
For Cc1ccc(C2C(C#N)=C(N)N(c3ncn[nH]3)C3=C2C(=O)CC(C)(C)C3)cc1 (configuration not stated) the results were CYP2C9 inh 65*, HIV Rev-RRE inh -1, Cav3 T inh 0.4, CYP2C19 act 0.7, CYP2C9 act 0.4 and CYP2C19 inhib 28.
`O=C(NCC1CCCO1)c1ccccc1-c1nc(-c2ccccc2)no1` (configuration not stated) gave CYP2C9 inh 58*, HIV Rev-RRE inh 1, Cav3 T inh -0.53, CYP2C19 act 0.8, CYP2C9 act 0.4 and CYP2C19 inhib 24.
For COc1cccc(NC(=O)CSc2nnc(Cc3cccs3)n2-c2ccc(C)cc2)c1 the results were CYP2C9 inh 65*, HIV Rev-RRE inh 8, Cav3 T inh -3.2, CYP2C19 act 0.5, CYP2C9 act 0.3 and CYP2C19 inhib 45.
For CCOC(=O)c1[nH]c2c(c1C)C(=O)CC(c1ccc(OC)c(OC)c1)C2 (configuration not stated) the results were CYP2C9 inh 81*, HIV Rev-RRE inh 1, Cav3 T inh 0.061, CYP2C19 act 0.8, CYP2C9 act 0.2 and CYP2C19 inhib 22.
For C#CCOC(=O)CCC(=O)NCCc1ccccc1 the results were CYP2C9 inh 26, Cav3 T inh -0.43, CYP2C19 act 0.3, CYP2C9 act 0.7 and CYP2C19 inhib 67*.
`COC(=O)c1ccc(CSc2nc3c(c(=O)n2-c2ccc(F)cc2)SCC3)o1` gave HIV Rev-RRE inh 3 and Cav3 T inh -1.2.
COc1ccc(S(=O)(=O)NCCSCc2ccco2)cc1 was read as CYP2C9 inh 36, HIV Rev-RRE inh 4, Cav3 T inh -0.96, CYP2C19 act 0.1, CYP2C9 act 0.6 and CYP2C19 inhib 89*.
Screening Cc1cc(C)nc(/N=C(/NC(=O)Nc2cccc(Cl)c2)Nc2ccccc2)n1 returned CYP2C9 inh 20, HIV Rev-RRE inh 7, Cav3 T inh 0.14, CYP2C19 act 1, CYP2C9 act 0.8 and CYP2C19 inhib 4.
Cc1ccc(C)c(Cn2cnc3c(cnn3C(C)(C)C)c2=O)c1 was read as CYP2C9 inh 35, HIV Rev-RRE inh 9, Cav3 T inh -4.8*, CYP2C19 act 0, CYP2C9 act 0.6 and CYP2C19 inhib 97*.
For CCOc1ccccc1N(C)C(=O)C1CCN(S(=O)(=O)c2cccc3nonc23)CC1 the results were CYP2C9 inh 94*, HIV Rev-RRE inh 11, Cav3 T inh 0.66, CYP2C19 act 0.2, CYP2C9 act 0.1 and CYP2C19 inhib 85*.
For CCCCC(=O)NCCc1ccc(S(N)(=O)=O)cc1 the results were CYP2C9 inh -11, HIV Rev-RRE inh 3, Cav3 T inh 0.2, CYP2C19 act 1.1, CYP2C9 act 1.1 and CYP2C19 inhib -13.
CCOc1cc(-c2ccc(N)c(OCC)c2)ccc1N was read as CYP2C9 inh 91*, HIV Rev-RRE inh 84*, Cav3 T inh -5.4*, CYP2C19 act 0, CYP2C9 act 0.1 and CYP2C19 inhib 98*.

Compound activity from PubChem.
